According to ChEMBL document CHEMBL1765051 (J Med Chem, 2011):
Values after ≈ are worked out from the molar mass of the structure shown.

Key:
[1] = test system: Human immunodeficiency virus 2; assay: Antiviral activity against wild type HIV2 infected in human CEM cells assessed as inhibition of syncytia formation; assay type: functional, organism-based; settings: Human immunodeficiency virus 2, CCRF-CEM
[2] = test system: Human immunodeficiency virus 1; assay: Antiviral activity against wild type HIV1 infected in human CEM cells assessed as inhibition of syncytia formation; assay type: functional, organism-based; settings: Human immunodeficiency virus 1, CCRF-CEM
[3] = target: Human immunodeficiency virus type 1 reverse transcriptase (Human immunodeficiency virus 1, UniProt Q72547); assay: Inhibition of wild type HIV-1 reverse transcriptase-mediated polymerization reaction after 30 mins
[4] = target: Human immunodeficiency virus type 1 reverse transcriptase (Human immunodeficiency virus 1, UniProt Q72547, E138K); assay: Inhibition of HIV-1 reverse transcriptase E138K mutant-mediated polymerization reaction after 30 mins
In short: (§1)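 Recombinant mutant HIV-1 RT started reactions containing 50 mM Tris-HCl pH 7.8, 5 mM DTT, 300 mM glutathione, 0.5 mM EDTA, 150 mM KCl, 5 mM MgCl2, BSA, 0.06% Triton X-100, 2.8 μM [3H]dGTP, 0.1 mM poly(rC)/oligo(dG) and varying compound. Incubated 30 min at 37°C, stopped with yeast RNA/pyrophosphate/TCA, acid-insoluble radioactivity counted; IC50 = 50% polymerization inhibition; mean ± SD, ≥2 independent experiments.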

[5] = Inhibition of HIV-1 reverse transcriptase […] and E138K mutant-mediated polymerization reaction after 30 mins; set-up: species or system Human immunodeficiency virus 1; in short: as §1
[6] = target: Human immunodeficiency virus type 1 reverse transcriptase (Human immunodeficiency virus 1, UniProt Q72547, K101E); assay: Inhibition of HIV-1 reverse transcriptase K101E mutant-mediated polymerization reaction after 30 mins; in short: as §1
[7] = test system: Human immunodeficiency virus 1; assay: Antiviral activity against HIV1 3B harboring reverse transcriptase V179N mutant infected in human CEM cells assessed as inhibition of syncytia formation; assay type: functional, organism-based; settings: Human immunodeficiency virus 1, 3B, CCRF-CEM
[8] = test system: Human immunodeficiency virus 1; assay: Antiviral activity against HIV1 3B harboring reverse transcriptase L100I mutant infected in human CEM cells assessed as inhibition of syncytia formation; assay type: functional, organism-based; settings: Human immunodeficiency virus 1, 3B, CCRF-CEM
[9] = test system: Human immunodeficiency virus 1; assay: Ratio of EC50 for HIV1 3B harboring reverse transcriptase L100I mutant to EC50 for wild type HIV1 3B; assay type: functional
[10] = test system: Human immunodeficiency virus 1; assay: Ratio of EC50 for HIV1 3B harboring reverse transcriptase Y181I mutant to EC50 for wild type HIV1 3B; assay type: functional
[11] = test system: Human immunodeficiency virus 1; assay: Antiviral activity against wild type HIV1 3B infected in human CEM cells assessed as inhibition of syncytia formation; assay type: functional, organism-based; settings: Human immunodeficiency virus 1, 3B, CCRF-CEM
[12] = test system: Human immunodeficiency virus 1; assay: Ratio of EC50 for HIV1 3B harboring reverse transcriptase Y181C mutant to EC50 for wild type HIV1 3B; assay type: functional
[13] = test system: Human immunodeficiency virus 1; assay: Ratio of EC50 for HIV1 3B harboring reverse transcriptase Y188H mutant to EC50 for wild type HIV1 3B; assay type: functional
[14] = test system: Human immunodeficiency virus 1; assay: Antiviral activity against HIV1 3B harboring reverse transcriptase E138K mutant infected in human CEM cells assessed as inhibition of syncytia formation; assay type: functional, organism-based; settings: Human immunodeficiency virus 1, 3B, CCRF-CEM
[15] = test system: Human immunodeficiency virus 1; assay: Antiviral activity against HIV1 3B harboring reverse transcriptase Y188H mutant infected in human CEM cells assessed as inhibition of syncytia formation; assay type: functional, organism-based; settings: Human immunodeficiency virus 1, 3B, CCRF-CEM
[16] = test system: Human immunodeficiency virus 1; assay: Antiviral activity against HIV1 3B harboring reverse transcriptase N136A/Q/K mutant infected in human CEM cells assessed as inhibition of syncytia formation; assay type: functional, organism-based; settings: Human immunodeficiency virus 1, 3B, CCRF-CEM
[17] = test system: Human immunodeficiency virus 1; assay: Antiviral activity against HIV1 3B harboring reverse transcriptase V106A mutant infected in human CEM cells assessed as inhibition of syncytia formation; assay type: functional, organism-based; settings: Human immunodeficiency virus 1, 3B, CCRF-CEM
[18] = test system: Human immunodeficiency virus 1; assay: Ratio of EC50 for HIV1 3B harboring reverse transcriptase E138K mutant to EC50 for wild type HIV1 3B; assay type: functional
[19] = test system: Human immunodeficiency virus 1; assay: Ratio of EC50 for HIV1 3B harboring reverse transcriptase G190E mutant to EC50 for wild type HIV1 3B; assay type: functional
[20] = test system: Human immunodeficiency virus 1; assay: Antiviral activity against HIV1 3B harboring reverse transcriptase Y181C mutant infected in human CEM cells assessed as inhibition of syncytia formation; assay type: functional, organism-based; settings: Human immunodeficiency virus 1, 3B, CCRF-CEM
[21] = test system: Human immunodeficiency virus 1; assay: Ratio of EC50 for HIV1 3B harboring reverse transcriptase K103N mutant to EC50 for wild type HIV1 3B; assay type: functional
[22] = test system: Human immunodeficiency virus 1; assay: Antiviral activity against HIV1 3B harboring reverse transcriptase G190E mutant infected in human CEM cells assessed as inhibition of syncytia formation; assay type: functional, organism-based; settings: Human immunodeficiency virus 1, 3B, CCRF-CEM
[23] = test system: Human immunodeficiency virus 1; assay: Ratio of EC50 for HIV1 3B harboring reverse transcriptase Y188L mutant to EC50 for wild type HIV1 3B; assay type: functional
[24] = test system: Human immunodeficiency virus 1; assay: Ratio of EC50 for HIV1 3B harboring reverse transcriptase N136A/Q/K mutant to EC50 for wild type HIV1 3B; assay type: functional
[25] = test system: Human immunodeficiency virus 1; assay: Antiviral activity against HIV1 3B harboring reverse transcriptase Y181I mutant infected in human CEM cells assessed as inhibition of syncytia formation; assay type: functional, organism-based; settings: Human immunodeficiency virus 1, 3B, CCRF-CEM
[26] = test system: Human immunodeficiency virus 1; assay: Antiviral activity against HIV1 3B harboring reverse transcriptase K103N mutant infected in human CEM cells assessed as inhibition of syncytia formation; assay type: functional, organism-based; settings: Human immunodeficiency virus 1, 3B, CCRF-CEM
[27] = test system: Human immunodeficiency virus 1; assay: Antiviral activity against HIV1 3B harboring reverse transcriptase Y188L mutant infected in human CEM cells assessed as inhibition of syncytia formation; assay type: functional, organism-based; settings: Human immunodeficiency virus 1, 3B, CCRF-CEM
[28] = test system: Human immunodeficiency virus 1; assay: Antiviral activity against HIV1 3B harboring reverse transcriptase E138D mutant infected in human CEM cells assessed as inhibition of syncytia formation; assay type: functional, organism-based; settings: Human immunodeficiency virus 1, 3B, CCRF-CEM
[29] = test system: Human immunodeficiency virus 1; assay: Ratio of EC50 for HIV1 3B harboring reverse transcriptase V106A mutant to EC50 for wild type HIV1 3B; assay type: functional

## CC1=CN([C@@H]2O[C@H](CO[Si](C)(C)C(C)(C)C)[C@@]3(OS(=O)(=O)C=C3N)[C@H]2O[Si](C)(C)C(C)(C)C)C(=O)NC1
[1]
  EC50: > 10 µM
[2]
  EC50: 100 nM

## Cc1cn([C@@H]2O[C@H](CO[Si](C)(C)C(C)(C)C)[C@@]3(NS(=O)(=O)N=C3N)[C@H]2O[Si](C)(C)C(C)(C)C)c(=O)n(C)c1=O
[1]
  EC50: > 7 µM
[2]
  EC50: 5300 nM

## Cc1cn([C@@H]2O[C@H](CO[Si](C)(C)C(C)(C)C)[C@@]3(OC(=O)N=C3N)[C@H]2O[Si](C)(C)C(C)(C)C)c(=O)n(C)c1=O
[1]
  EC50: > 35 µM
[2]
  EC50: 5800 nM

## Cc1cn([C@@H]2O[C@H](CO[Si](C)(C)C(C)(C)C)[C@]3(C=CS(=O)(=O)O3)[C@H]2O[Si](C)(C)C(C)(C)C)c(=O)n(C)c1=O
[1]
  EC50: > 2 µM
[2]
  EC50: 150 nM
[3]
  IC50: 3300 nM

## CNC(=O)CCCCn1c(=O)c(C)cn([C@@H]2O[C@H](CO[Si](C)(C)C(C)(C)C)[C@@]3(OS(=O)(=O)C=C3N)[C@H]2O[Si](C)(C)C(C)(C)C)c1=O
[1]
  EC50: > 10 µM

## Cc1cn([C@@H]2O[C@H](CO[Si](C)(C)C(C)(C)C)[C@@]3(OS(=O)(=O)C=C3N)[C@H]2O[Si](C)(C)C(C)(C)C)c(=O)[nH]c1=S
[1]
  EC50: > 2 µM
[2]
  EC50: 170 nM

## Nc1nc2c(ncn2[C@H]2CC[C@@H](COP(=O)(O)OP(=O)(O)OP(=O)(O)O)O2)c(=O)[nH]1 [DIDEOXY GUANOSINE TRIPHOSPHATE]
[4]
  IC50: 0.224 µM
[3]
  IC50: 224 nM
[5]
  IC50: 0.14 µg/mL
[6]
  IC50: 0.244 µM

## Cc1cn([C@@H]2O[C@H](CO[Si](C)(C)C(C)(C)C)[C@@]3(OS(=O)(=O)C=C3N)[C@H]2O[Si](C)(C)C(C)(C)C)c(=O)n(C)c1=O
[4]
  IC50: > 166 µM
[7]
  EC50: 0.22 µg/mL (≈ 0.364 µM)
[1]
  EC50: > 250 µM
[8]
  EC50: 0.07 µg/mL (≈ 0.116 µM)
[9]
  Ratio EC50: 7
[10]
  Ratio EC50: 30
[11]
  EC50: 0.03 µg/mL (≈ 0.0497 µM)
[12]
  Ratio EC50: 30
[13]
  Ratio EC50: 30
[2]
  EC50: 40 nM
[14]
  EC50: > 3 µg/mL
[15]
  EC50: > 3.3 µg/mL
[16]
  EC50: > 50 µg/mL
[17]
  EC50: 1.9 µg/mL (≈ 3.15 µM)
[18]
  Ratio EC50: 30
[19]
  Ratio EC50: 30
[20]
  EC50: 2 µg/mL (≈ 3.31 µM)
[21]
  Ratio EC50: 7
[22]
  EC50: > 10 µg/mL
[3]
  IC50: 2400 nM
[23]
  Ratio EC50: 30
[24]
  Ratio EC50: 30
[25]
  EC50: > 10 µg/mL
[26]
  EC50: 0.23 µg/mL (≈ 0.381 µM)
[27]
  EC50: > 10 µg/mL
[5]
  IC50: > 100 µg/mL
[6]
  IC50: > 166 µM
[28]
  EC50: 0.01 µg/mL (≈ 0.0166 µM)
[29]
  Ratio EC50: 30

## Cn1cnc2c(ncn2[C@@H]2O[C@H](CO[Si](C)(C)C(C)(C)C)[C@@]3(OS(=O)(=O)C=C3N)[C@H]2O[Si](C)(C)C(C)(C)C)c1=O
[1]
  EC50: > 150 µM
[2]
  EC50: 60 nM

## CC(C)(C)[Si](C)(C)OC[C@H]1O[C@@H](n2cnc3c(N)ncnc32)[C@H](O[Si](C)(C)C(C)(C)C)[C@]12OS(=O)(=O)C=C2N
[1]
  EC50: > 10 µM
[2]
  EC50: 50 nM

## Cc1cn([C@@H]2O[C@H](CO[Si](C)(C)C(C)(C)C)[C@@]3(OS(=O)(=O)C=C3N)[C@H]2O[Si](C)(C)C(C)(C)C)c(=O)[nH]c1=O
[4]
  IC50: > 170 µM
[7]
  EC50: 0.22 µg/mL (≈ 0.373 µM)
[1]
  EC50: > 20 µM
[8]
  EC50: 0.07 µg/mL (≈ 0.119 µM)
[9]
  Ratio EC50: 7
[10]
  Ratio EC50: 30
[11]
  EC50: 0.03 µg/mL (≈ 0.0509 µM)
[12]
  Ratio EC50: 30
[13]
  Ratio EC50: 30
[14]
  EC50: > 3 µg/mL
[15]
  EC50: > 3.3 µg/mL
[16]
  EC50: > 50 µg/mL
[17]
  EC50: 1.9 µg/mL (≈ 3.22 µM)
[18]
  Ratio EC50: 30
[19]
  Ratio EC50: 30
[20]
  EC50: 2 µg/mL (≈ 3.39 µM)
[21]
  Ratio EC50: 7
[22]
  EC50: > 10 µg/mL
[23]
  Ratio EC50: 30
[24]
  Ratio EC50: 30
[25]
  EC50: > 10 µg/mL
[26]
  EC50: 0.23 µg/mL (≈ 0.39 µM)
[27]
  EC50: > 10 µg/mL
[5]
  IC50: > 100 µg/mL
[6]
  IC50: ≥ 170 µM
[28]
  EC50: 0.01 µg/mL (≈ 0.017 µM)
[29]
  Ratio EC50: 30

## CNC(=O)c1cnnn1[C@@H]1O[C@H](CO[Si](C)(C)C(C)(C)C)[C@@]2(OS(=O)(=O)C=C2N)[C@H]1O[Si](C)(C)C(C)(C)C
[1]
  EC50: > 7 µM
[2]
  EC50: 80 nM

## Cc1cn([C@@H]2O[C@H](CO[Si](C)(C)C(C)(C)C)[C@@]3(OS(=O)(=O)C=C3NC(=O)C(N)=O)[C@H]2O[Si](C)(C)C(C)(C)C)c(=O)n(C)c1=O
[1]
  EC50: > 7 µM
[2]
  EC50: 28 nM
